The source of these data is ChEMBL document CHEMBL1135898, “Synthesis and antimycobacterial activity of 6-arylpurines: the requirements for the N-9 substituent in active antimycobacterial purines” (J Med Chem, 2002).

≈ marks a conversion by molar mass, not a printed value.

For test [1], the system named is K562. Put plainly: Cytostatic activity against chronic myelogenous leukemia cells (K-562) based on its ability to inhibit [3H]thymidine incorporation (at 1.0 g/ml). Particulars: Homo sapiens. It counts as functional, cell-based. The gist of the method: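 K-562 leukemia cells; inhibition of [3H]thymidine incorporation measured at 1.00 μg/mL instead of the usual 10 μg/mL because of low compound solubility.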
For orientation: Dividing cells build labelled thymidine or BrdU into new DNA.

For test [2], the system named is Vero. The experiment in a line: Minimum inhibitory concentration for testing cytotoxicity in VERO cells. Format: functional, cell-based. The settings on record: Chlorocebus sabaeus. The gist of the method: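 VERO cells exposed 72 h to compound at concentrations up to 62.5 μg/mL. Viability read by cellular MTT conversion to formazan, and an IC50 was derived.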

The nature of test [3]: Selectivity Index, SI = IC50:MIC.ND means not determined. It counts as functional.
The test system of test [4] is K562. Put plainly: Cytostatic activity against chronic myelogenous leukemia cells (K-562) based on its ability to inhibit [3H]thymidine incorporation. It counts as functional, cell-based. The settings on record: Homo sapiens. The gist of the method:
(§1)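 K-562 chronic myelogenous leukemia cells; cytostatic effect read as inhibition of [3H]thymidine incorporation. Reported as percent inhibition at 10 μg/mL, with EC50 derived only for the more toxic compounds.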

In test [5] the test system is K562. Put plainly: Cytostatic activity against chronic myelogenous leukemia cells (K-562) based on its ability to inhibit [3H]thymidine incorporation. The settings on record: Homo sapiens. Format: functional, cell-based. The gist of the method: as §1
Test [6] relates to Mycobacterium tuberculosis. The experiment in a line: Percent inhibition of Mycobacterium tuberculosis H37Rv at 6.25 µg/ml concentration in BACTEC 12B medium using microplate alamar blue assay. Format: functional. The gist of the method:
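Primary screen at single concentration 6.25 μg/mL against M. tuberculosis H37Rv (ATCC 27294) in BACTEC 12B medium, read by microplate alamar blue assay; fluorescent compounds instead tested in BACTEC 460 radiometric system. Percent growth inhibition reported.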
In general terms: Resazurin is reduced to fluorescent resorufin, in cell work by metabolically active cells.

Test [7] relates to Mycobacterium tuberculosis. Put plainly: Antibacterial activity against Mycobacterium tuberculosis H37Rv in BACTEC 12B medium using microplate alamar blue assay. It counts as functional. The gist of the method: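 MIC against M. tuberculosis H37Rv (ATCC 27294) by microplate alamar blue assay (MABA) in BACTEC 12B medium; compounds reaching ≥90% inhibition in the primary screen were re-tested at lower concentrations. MIC defined as minimum concentration giving 90% inhibition of growth; rifampin reference.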

The test system of test [8] is Lacticaseibacillus casei. Put plainly: Minimum Inhibitory Concentration against drug-resistant strain of Lactobacillus casei. It counts as functional.
Test [9] concerns Mycobacterium tuberculosis. Put plainly: Concentration effecting 99% reduction of Mycobacterium tuberculosis strain Erdman, growth in monolayers of mouse bone marrow macrophages after 7 days. It counts as functional. The settings on record: 168 h.
For test [10], the system named is Mycobacterium tuberculosis. The experiment in a line: Concentration effecting 90% reduction of Mycobacterium tuberculosis strain Erdman, growth in monolayers of mouse bone marrow macrophages after 7 days. Format: functional. Particulars: 168 h.

Broadly, the IC50 is the concentration that gives 50% inhibition. The low end stands for inhibition by little substance, the high end for a need for much substance. Regarding `c1ccc(Cn2cnc3c(-c4cccs4)ncnc32)cc1`, the concentration for half-maximal inhibition (IC50) in test [1] is less than 10 µg/mL; in [2] it was greater than 10 µg/mL. Also, in test [3], the Selectivity index was greater than 1.6.

In the case of `c1ccc(CCn2cnc3c(-c4ccco4)ncnc32)cc1`, the 50% inhibitory concentration (IC50) in [4] is 53 µg/mL (≈ 183 µM).

`Clc1nc(-c2ccccc2)c2ncn(Cc3ccccc3)c2n1`: in test [5], the half-maximal inhibitory concentration (IC50) came to 76 µg/mL (≈ 237 µM).

As for `Cn1cnc2c(-c3ccco3)ncnc21`, the IC50 in test [4] was less than 10 µg/mL.

For `OC[C@H]1O[C@@H](n2cnc3c(-c4ccccc4)ncnc32)[C@H](O)[C@@H]1O`, the IC50 in test [4] turned out to be 99 µg/mL (≈ 302 µM).

For orientation: Inhibition means the share of the control response that was lost under treatment. Consider `CC(=O)OC[C@H]1O[C@@H](Cn2cnc3c(-c4ccccc4)ncnc32)[C@H](OC(C)=O)[C@@H]1OC(C)=O`, for which, in test [6], the Inhibition came out at 4%.

For the compound `c1coc(-c2ncnc3c2ncn3CC2CCCCC2)c1`, the IC50 in test [4] was 60 µg/mL (≈ 213 µM).

Take `C=CCn1cnc2c(-c3ccco3)ncnc21`: 11 µg/mL (≈ 48.6 µM) corresponded to half-maximal inhibition in test [4] (IC50).

As for `c1csc(-c2[nH]cnc3ncnc2-3)c1`, the IC50 in test [4] was less than 10 µg/mL.

In turn, `OC[C@H]1OC(n2cnc3c(-c4ccco4)ncnc32)[C@H](O)[C@@H]1O` (stereo partly drawn) returned an Inhibition in test [6] of 0%.

Turning to `OC[C@H]1OC(n2cnc3c(-c4ccco4)nc(Cl)nc32)[C@H](O)[C@@H]1O` (stereo partly drawn), inhibition in test [5] was half-maximal at 100 µg/mL (≈ 283 µM) (IC50). The Inhibition in [6] is on record as 7%.

As usually defined, the MIC is the least concentration at which growth counts as inhibited. Low values mean a more susceptible organism, high ones a less susceptible organism. For `CO[C@H]1/C=C/O[C@@]2(C)Oc3c(C)c(O)c4c(O)c(c(/C=N/N5CCN(C)CC5)c(O)c4c3C2=O)NC(=O)/C(C)=C\C=C\[C@H](C)[C@H](O)[C@@H](C)[C@@H](O)[C@@H](C)[C@H](OC(C)=O)[C@@H]1C` [RIFAMPIN], in [7], the minimum inhibitory concentration (MIC) was determined as 0.25 µg/mL (≈ 0.304 µM).

The compound `c1ccc(-c2ncnc3c2ncn3C2CCOCC2)cc1` came in with an IC50 in [4] of less than 10 µg/mL.

Take `c1ccc(Cn2cnc3c(-c4ccccc4)ncnc32)cc1`: the IC50 in test [1] was less than 10 µg/mL.

In the case of `c1ccc(Cn2cnc3c(-c4ccco4)ncnc32)cc1` [9-BENZYL-6-(FURAN-2-YL)-9H-PURINE], in test [4], half-maximal inhibition (IC50) was put at 59 µg/mL (≈ 214 µM). Also, the Selectivity index in test [3] was 2.7.

The EC99 is the point of the concentration-response curve where the effect stands at 99%. In general, EC90 refers to the concentration at which the effect reaches the 90% level. Read a low EC90 as an effect from little substance. Regarding `Clc1nc(-c2ccco2)c2ncn(Cc3ccccc3)c2n1`, the 50% inhibitory concentration (IC50) in test [5] worked out at 27 µg/mL (≈ 86.9 µM). In addition, the MIC in [8] is greater than 10 µg/mL. In test [9], this compound registered a concentration for an effect of 99% (EC99) of 8.46 µg/mL. The 90% effect concentration (EC90) in [10] stood at 0.038 µg/mL (≈ 0.122 µM).
